One assay relates to Enterobacter cloacae. As to the kind of experiment: Antibacterial activity against gram negative organism, […] (MA2646). The class given is functional.
The next assay deals with Escherichia coli. As to the kind of experiment: Antibacterial activity was determined against gram negative organism, E. coli(vogel). The class given is functional. In outline:
(§1)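 MIC by standard microtitration against a panel of 10 representative Gram-negative and Gram-positive organisms; values reported in µg/mL.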

The subject of a further assay is Klebsiella pneumoniae. In words: Antibacterial activity was determined against gram negative organism, K. pneumoniae (MGH-2). Type of assay: functional. In outline: as §1
The subject of assay [1] is Mus musculus. In words: In vivo subcutaneous protective dose was determined in female charles river CD-1 mice infected with Streptococcus pneumoniae. The conditions noted are these: sc, read-out: PD50. The class given is functional. In short, it runs like this:
(§2)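 Acute lethal systemic infection model in mice; drug given by subcutaneous injection; potency read out as median protective dose (PD50), in mg/kg.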

The test system of assay [2] is Mus musculus. In words: In vivo oral protective dose was determined in female charles river CD-1 mice infected with Escherichia coli (vogel). The conditions noted are these: Mus musculus, po; read-out: PD50. Type of assay: functional. In outline: (§3)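 Acute lethal systemic infection model in mice; drug given orally by gavage; potency read out as median protective dose (PD50), in mg/kg.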

For assay [3], the system named is Mus musculus. As to the kind of experiment: In vivo oral protective dose was determined in female charles river CD-1 mice infected with Streptococcus pneumoniae. Type of assay: functional. Conditions: read-out: PD50. In outline: as §3
In assay [4] the test system is Mus musculus. In words: In vivo subcutaneous protective dose was determined in female charles river CD-1 mice infected with Escherichia coli (vogel). Type of assay: functional. The conditions noted are these: sc, read-out: PD50. In outline: as §2
Another assay has as its system Pseudomonas aeruginosa. As to the kind of experiment: Antibacterial activity was determined against gram negative organism, Pseudomonas aeruginosa (UI-18). Type of assay: functional. In short, it runs like this:
as §1

The subject of a further assay is Bacteria. In words: Antibacterial activity was determined against gram negative organism, Providencia rettgeri. (M1771). The class given is functional. In outline: as §1
Another assay concerns Streptococcus pneumoniae. As to the kind of experiment: Antibacterial activity was determined against gram positive organism, Streptococcus pneumoniae (SV-1). Type of assay: functional. In outline: as §1
For the next assay, the system named is Enterococcus faecalis. As to the kind of experiment: Antibacterial activity was determined against gram positive organism, Streptococcus faecalis (MGH-2). Type of assay: functional. In outline: as §1
The test system of the next assay is Streptococcus pyogenes. In words: Antibacterial activity was determined against gram positive organism, Streptococcus pyogenes (C203). Type of assay: functional. In outline:
as §1

The subject of assay [5] is Staphylococcus aureus. As to the kind of experiment: Antibacterial activity was determined against gram positive organism, Staphylococcus aureus (H228). Type of assay: functional. In short, it runs like this: as §1
In assay [6] the test system is Staphylococcus aureus. In words: Antibacterial activity was determined against gram positive organism, Staphylococcus aureus (UC76). Type of assay: functional. In short, it runs like this:
as §1

Assay [7] in a line: MIC ratio measured as the mean MICs of gram-negative bacteria. The class given is functional. In short, it runs like this:
(§4)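 Geometric mean of the MICs (µg/mL) over the Gram-negative or the Gram-positive strains of the 10-organism microtitration panel, calculated separately for each class.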

Assay [8] in a line: MIC ratio measured as the mean MICs of gram-positive bacteria. The class given is functional. In outline:
as §4

Assay [9] addresses DNA gyrase (Escherichia coli) (UniProt P0AES6+P0AES4).

This is an account of results in ChEMBL document CHEMBL1125920, “Synthesis and biological activity of 5-alkyl-1,7,8-trisubstituted-6-fluoroquinoline-3-carboxylic acids” (1991).

Converted amounts (≈) assume the structure as drawn.

For the compound `Cc1c(F)c(N2CCNCC2)c(F)c2c1c(=O)c(C(=O)O)cn2C1CC1`, the MIC with Enterobacter cloacae amounted to 0.025 µg/mL (≈ 0.0688 µM); with Escherichia coli, 0.025 µg/mL (≈ 0.0688 µM); with Klebsiella pneumoniae it was 0.025 µg/mL (≈ 0.0688 µM); against Pseudomonas aeruginosa, 0.2 µg/mL (≈ 0.55 µM); with Bacteria, 0.05 µg/mL (≈ 0.138 µM); in the assay on Streptococcus pneumoniae, 0.025 µg/mL (≈ 0.0688 µM). Besides, the MIC in the assay with Enterococcus faecalis turned out to be 0.05 µg/mL (≈ 0.138 µM); in the assay with Streptococcus pyogenes it was 0.05 µg/mL (≈ 0.138 µM); in the assay on Staphylococcus aureus [5], 0.025 µg/mL (≈ 0.0688 µM); in the assay with Staphylococcus aureus [6] it was 0.025 µg/mL (≈ 0.0688 µM). Further, the ED50 came out at 13.5 mg/kg in the assay with Mus musculus [1], 0.4 mg/kg in the assay with Mus musculus [2], 14 mg/kg with Mus musculus [3] and 0.2 mg/kg with Mus musculus [4]. Moreover, the Ratio in assay [7] is 0.043; in assay [8], 0.033. Moreover, the DNA cleavage in assay [9] was determined as 2.75 µg/mL.

As to `Cc1c(F)c(N2CCNC(C)C2)cc2c1c(=O)c(C(=O)O)cn2C1CC1` (stereo not given) [GREPAFLOXACIN], the MIC with Enterobacter cloacae was found to be 0.025 µg/mL (≈ 0.0696 µM); against Escherichia coli, 0.013 µg/mL (≈ 0.0362 µM); in the assay with Klebsiella pneumoniae it was 0.05 µg/mL (≈ 0.139 µM); against Pseudomonas aeruginosa, 0.8 µg/mL (≈ 2.23 µM); against Bacteria, 0.2 µg/mL (≈ 0.556 µM); against Streptococcus pneumoniae, 0.025 µg/mL (≈ 0.0696 µM). For the same compound, the MIC worked out at 0.1 µg/mL (≈ 0.278 µM) in the assay with Enterococcus faecalis, 0.05 µg/mL (≈ 0.139 µM) in the assay with Streptococcus pyogenes, 0.1 µg/mL (≈ 0.278 µM) against Staphylococcus aureus [5] and 0.025 µg/mL (≈ 0.0696 µM) in the assay with Staphylococcus aureus [6]. The ED50 is 8 mg/kg with Mus musculus [1], 1.5 mg/kg in the assay with Mus musculus [2], 24 mg/kg in the assay with Mus musculus [3] and 0.5 mg/kg in the assay on Mus musculus [4]. In addition, the Ratio stood at 0.6 in assay [7] and 2.07 in [8]. For the same compound, the DNA cleavage in assay [9] worked out at 3.75 µg/mL.

For `Cc1c(F)c(N2CCC(N)C2)c(F)c2c1c(=O)c(C(=O)O)cn2C1CC1` (stereo not given), the MIC was 0.006 µg/mL (≈ 0.0165 µM) with Enterobacter cloacae; 0.006 µg/mL (≈ 0.0165 µM) in the assay on Escherichia coli; 0.013 µg/mL (≈ 0.0358 µM) against Klebsiella pneumoniae; 0.4 µg/mL (≈ 1.1 µM) with Pseudomonas aeruginosa; 0.025 µg/mL (≈ 0.0688 µM) against Bacteria; 0.003 µg/mL (≈ 0.00826 µM) against Streptococcus pneumoniae. The MIC is 0.025 µg/mL (≈ 0.0688 µM) against Enterococcus faecalis, 0.013 µg/mL (≈ 0.0358 µM) in the assay with Streptococcus pyogenes, 0.013 µg/mL (≈ 0.0358 µM) in the assay on Staphylococcus aureus [5] and 0.003 µg/mL (≈ 0.00826 µM) in the assay with Staphylococcus aureus [6]. Also, the ED50 turned out to be 1.6 mg/kg with Mus musculus [1], 2 mg/kg in the assay on Mus musculus [2], 3 mg/kg in the assay on Mus musculus [3] and 0.5 mg/kg with Mus musculus [4]. Further, the Ratio in assay [7] stood at 0.021; in [8], 0.0082. In addition, the DNA cleavage in assay [9] turned out to be 3 µg/mL.

As to `CCNCC1CCN(c2c(F)c(C)c3c(=O)c(C(=O)O)cn(C4CC4)c3c2F)C1` (stereo not given), the MIC amounted to 0.1 µg/mL (≈ 0.247 µM) against Enterobacter cloacae; 0.05 µg/mL (≈ 0.123 µM) against Escherichia coli; 0.1 µg/mL (≈ 0.247 µM) in the assay on Klebsiella pneumoniae; 0.8 µg/mL (≈ 1.97 µM) in the assay on Pseudomonas aeruginosa; 0.2 µg/mL (≈ 0.493 µM) with Bacteria; 0.003 µg/mL (≈ 0.0074 µM) with Streptococcus pneumoniae. For the same compound, the minimum inhibitory concentration (MIC) against Enterococcus faecalis stood at 0.025 µg/mL (≈ 0.0617 µM); in the assay on Streptococcus pyogenes, 0.006 µg/mL (≈ 0.0148 µM); against Staphylococcus aureus [5], 0.013 µg/mL (≈ 0.0321 µM); against Staphylococcus aureus [6], 0.003 µg/mL (≈ 0.0074 µM). Also, the ED50 stood at 1.6 mg/kg with Mus musculus [1], 14 mg/kg with Mus musculus [2], 2.8 mg/kg in the assay on Mus musculus [3] and 3 mg/kg in the assay with Mus musculus [4]. The Ratio in assay [7] amounted to 0.15; in assay [8] it was 0.0071. This compound also gave a DNA cleavage in [9] of 3 µg/mL.

For `NC1CCN(c2c(F)cc3c(=O)c(C(=O)O)cn(C4CC4)c3c2F)C1` (stereo not given), the minimum inhibitory concentration (MIC) against Escherichia coli was determined as 0.013 µg/mL (≈ 0.0372 µM); with Bacteria, 0.05 µg/mL (≈ 0.143 µM); in the assay with Streptococcus pneumoniae, 0.05 µg/mL (≈ 0.143 µM); with Staphylococcus aureus [6], 0.013 µg/mL (≈ 0.0372 µM). Moreover, the ED50 in the assay on Mus musculus [1] came out at 6 mg/kg; in the assay on Mus musculus [2], 1 mg/kg; in the assay on Mus musculus [3], 15 mg/kg; with Mus musculus [4], 0.4 mg/kg. Further, the Ratio in assay [7] came to 0.029; in assay [8] it was 0.044. In [9], this compound returned a DNA cleavage of 0.25 µg/mL.

With `CCNCC1CCN(c2c(F)cc3c(=O)c(C(=O)O)cn(C4CC4)c3c2F)C1` (stereo not given) [PD-117558], the minimal inhibitory concentration (MIC) in the assay on Klebsiella pneumoniae was found to be 0.1 µg/mL (≈ 0.255 µM); in the assay on Pseudomonas aeruginosa, 0.4 µg/mL (≈ 1.02 µM); in the assay on Bacteria it was 0.2 µg/mL (≈ 0.511 µM); against Streptococcus pyogenes, 0.025 µg/mL (≈ 0.0639 µM); in the assay on Staphylococcus aureus [6] it was 0.013 µg/mL (≈ 0.0332 µM). For the same compound, the ED50 in the assay with Mus musculus [1] stood at 2 mg/kg; in the assay with Mus musculus [2], 4.2 mg/kg; in the assay with Mus musculus [3] it was 3.3 mg/kg; in the assay with Mus musculus [4], 1 mg/kg. The values for the Ratio in [7] and in [8] were 0.13 and 0.025, respectively. This compound gave a DNA cleavage in assay [9] of 0.25 µg/mL.

For the compound `Cc1c(F)c(N2CCNC(C)C2)c(F)c2c1c(=O)c(C(=O)O)cn2C1CC1` (stereo not given), the MIC with Enterobacter cloacae came to 0.025 µg/mL (≈ 0.0662 µM); in the assay on Escherichia coli, 0.025 µg/mL (≈ 0.0662 µM); against Klebsiella pneumoniae, 0.05 µg/mL (≈ 0.132 µM); against Pseudomonas aeruginosa it was 0.4 µg/mL (≈ 1.06 µM); against Bacteria, 0.1 µg/mL (≈ 0.265 µM); with Streptococcus pneumoniae it was 0.025 µg/mL (≈ 0.0662 µM). Also, the MIC in the assay with Enterococcus faecalis worked out at 0.1 µg/mL (≈ 0.265 µM); against Streptococcus pyogenes, 0.05 µg/mL (≈ 0.132 µM); against Staphylococcus aureus [5], 0.025 µg/mL (≈ 0.0662 µM); in the assay with Staphylococcus aureus [6], 0.013 µg/mL (≈ 0.0344 µM). Besides, the ED50 worked out at 11 mg/kg in the assay with Mus musculus [1], 0.75 mg/kg in the assay on Mus musculus [2], 12 mg/kg in the assay with Mus musculus [3] and 0.4 mg/kg with Mus musculus [4]. The Ratio came out at 0.066 in assay [7] and 0.033 in [8]. In assay [9], this compound showed a DNA cleavage of 3 µg/mL.

With `Cc1c(F)c(N2CCNCC2)cc2c1c(=O)c(C(=O)O)cn2C1CC1`, the MIC stood at 0.013 µg/mL (≈ 0.0376 µM) against Enterobacter cloacae; 0.013 µg/mL (≈ 0.0376 µM) in the assay on Escherichia coli; 0.05 µg/mL (≈ 0.145 µM) in the assay with Klebsiella pneumoniae; 0.2 µg/mL (≈ 0.579 µM) against Pseudomonas aeruginosa; 0.1 µg/mL (≈ 0.29 µM) against Bacteria; 0.05 µg/mL (≈ 0.145 µM) with Streptococcus pneumoniae. Also, the MIC was determined as 0.05 µg/mL (≈ 0.145 µM) in the assay on Enterococcus faecalis, 0.1 µg/mL (≈ 0.29 µM) against Streptococcus pyogenes, 0.1 µg/mL (≈ 0.29 µM) with Staphylococcus aureus [5] and 0.025 µg/mL (≈ 0.0724 µM) in the assay on Staphylococcus aureus [6]. Besides, the ED50 with Mus musculus [1] was 21 mg/kg; in the assay with Mus musculus [2] it was 1.5 mg/kg; in the assay on Mus musculus [3], 100 mg/kg; in the assay with Mus musculus [4], 0.4 mg/kg. The Ratio in [7] came to 0.044; in [8] it was 0.057. Moreover, the DNA cleavage in [9] turned out to be 0.3 µg/mL.

Usually MIC stands for the smallest concentration in the dilution series that meets the test's criterion for growth inhibition.
